Screens (PubChem BioAssay)
SENP7 block: SENP7 protease inhibitors, primary screen, biochemical, luminescence, uHTS; Sentrin-specific protease 7 (Homo sapiens), Q9BQF6; recombinant SENP7, Z-RLRGG-aminoluciferin luminescence, 40 min; inhibition, % at 5 µM; 330,000 tested, 1.5% active; AID 434973, 2010;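 active = inhibition above about 50% at the single test dose, limit read from the data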;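 also: plate controls were DMSO with enzyme for no effect and no enzyme buffer wells for full effect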
SENP1 inh: human SENP1 catalytic domain inhibitors, primary screen, biochemical, FRET, uHTS; recombinant SENP1 catalytic domain, CyPet-SUMO1-YPet FRET cleavage; AID 624204, 2012; 360,000 tested, 0.21% active; inhibition, % at 10 µM;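 active = inhibition at least 30% at 10 µM, raw YFP signal under a set limit, fluorescence ratio 0.5 to 1.5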;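 also: 0% = enzyme with DMSO and 100% = no enzyme wells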
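Assay system: hSENP1 catalytic domain, recombinant. Amount: SENP1 enzyme, 20 pM final. Schedule: 50 min reaction, RT, dark. Technique: FRET, CFP and YFP emission. Control set: no-enzyme wells low, DMSO-plus-enzyme wells high control.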
SENP8 block-1: human SENP8 protease inhibitors, primary screen, biochemical, fluorescence, Nedd8 protein substrate, uHTS; Sentrin-specific protease 8 (Homo sapiens), Q96LD8; recombinant SENP8; inhibition, % at 20 µM; 360,000 tested, 0.64% active; AID 602440, 2012; in the data active = inhibition mostly above about 40%, no sharp cut-off; inactive = mostly below about 27%
Target sequence (Q96LD8 whole entry, looked up): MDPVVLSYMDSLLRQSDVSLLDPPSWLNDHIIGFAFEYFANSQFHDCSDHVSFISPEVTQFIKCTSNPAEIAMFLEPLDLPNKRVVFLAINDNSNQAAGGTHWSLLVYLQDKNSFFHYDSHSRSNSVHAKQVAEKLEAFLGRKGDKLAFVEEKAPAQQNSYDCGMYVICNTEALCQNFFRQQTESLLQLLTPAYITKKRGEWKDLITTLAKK
SENP6 inh: SENP6 protease inhibitors, primary screen, biochemical, luminescence, uHTS. Sentrin-specific protease 6 (Homo sapiens), Q9GZR1. Recombinant SENP6 catalytic domain, aminoluciferin luminescence. inhibition, % at 10 µM. 330,000 tested, 1.8% active. AID 2599, 2010;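 active = inhibition above about 50% at the single tested dose, limit read from the data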;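 also: plate controls were DMSO wells with enzyme for no effect and DMSO wells lacking enzyme for full effect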
SENP8 block-2: SENP8 protease inhibitors, primary screen, biochemical, luminescence; purified SENP8, Z-RLRGG-aminoluciferin cleavage; inhibition, % at 10 µM; 330,000 tested, 1.2% active; in the data active = inhibition above about 50%
SENP8 conf: SENP8 protease inhibitors, retest, confirmation, biochemical, luminescence, single concentration; shares compounds with SENP7 block; Recombinant SENP8, Z-RLRGG-aminoluciferin luminescence, 60 min; inhibition, % at 12.5 µM; 6,200 tested, 40% active; AID 488912, 2010;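 active = mean inhibition across replicates above about 50%, limit read from the data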
SENP6 confirm: SENP6 protease inhibitors, confirmation, biochemical, luminescence, single concentration; shares compounds with SENP7 block; inhibition, % at 12.5 µM; recombinant SENP6, Z-RLRGG-aminoluciferin luminescence; 6,200 tested, 58% active
SENP7 confirm: SENP7 protease inhibitors, retest, confirmation, biochemical, luminescence, single concentration | shares compounds with SENP7 block | recombinant SENP7, Z-RLRGG-aminoluciferin luminescence, 40 min | inhibition, % at 12.5 µM | 6,200 tested, 69% active | AID 488917, 2010
Casp3 select: caspase-3 protease inhibitors, confirmation, selectivity assay for SENP inhibitor project, biochemical, single concentration. shares compounds with SENP7 block. purified caspase-3, Z-DEVD-aminoluciferin luminescence, 60 min. inhibition, % at 12.5 µM. 6,200 tested, 60% active;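 active = mean inhibition above about 50%, limit read from the data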;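 also: plate controls were enzyme with DMSO for no effect and wells without caspase-3 for full effect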
Target sequence (P42574 28-227 limits assumed): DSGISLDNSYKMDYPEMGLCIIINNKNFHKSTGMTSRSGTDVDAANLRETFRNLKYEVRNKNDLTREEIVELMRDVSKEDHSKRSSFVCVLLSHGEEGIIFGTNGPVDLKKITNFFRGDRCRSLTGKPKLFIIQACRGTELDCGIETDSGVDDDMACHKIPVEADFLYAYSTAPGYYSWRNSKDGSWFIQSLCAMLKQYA
Luc interf: interferes with luciferase luminescence in SENP counter-screen; Pre-incubated SENP8/Z-RLRGG-aminoluciferin, luciferase luminescence interference; 6,200 tested, 39% active; inhibition, % at 12.5 µM; shares compounds with SENP7 block;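 active = mean inhibition above about 50% when retested at one dose, limit read from the data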;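 also: plate controls were DMSO wells with completed reaction for no effect and substrate without enzyme for full effect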
Active calls of the source: *; . = no result shown. Most compounds without a hit are left out; they make up all but 2.5% or so of the library.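 The calls were made as follows, unless noted: active = mean inhibition above about 50% in the one-dose retest (limit read from the data); inactive = the rest.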

SMILES	SENP7 block	SENP1 inh	SENP8 block-1	SENP6 inh	SENP8 block-2	SENP8 conf	SENP6 confirm	SENP7 confirm	Casp3 select	Luc interf
O=C(CCCOc1ccc(Cl)cc1Cl)Nc1ccccc1C(=O)O	0	1	-3	86*	71*	83*	82*	90*	64*	82*
O=C(O)c1nccnc1C(=O)Nc1ccc(Cl)cn1	2	1	11	97*	11	-9	-7	-6	6	5
COc1ccc(/C=C/C(=O)O/N=C(\N)c2ccccn2)cc1OC	13	-1	-112	5	-9	.	.	.	.	.
C/C(CC(=O)Nc1ccc(F)cc1)=N\NC(=O)c1ccccn1	0	0	30	-24	-6	.	.	.	.	.
O=C(Nc1ccc(OCc2ccccc2)cc1)c1cccnc1	32	0	4	3	2	.	.	.	.	.
Oc1[nH]c2ccc(Br)cc2c1N=Nc1ccc(F)cc1	7	13	23	-3	3	.	.	.	.	.
O=C1CN(S(=O)(=O)c2cccc(Cl)c2Cl)c2ccccc2N1	-4	-15	-13	-1	1	.	.	.	.	.
CCc1nnc(NC(=O)CC(=O)Nc2ccccc2C(=O)O)s1	55*	1	-34	78*	30	68*	63*	89*	88*	71*
CC(=O)Oc1ccc2occ(C(=O)c3cccs3)c2c1	5	-2	22	23	8	.	.	.	.	.
O=C1C=C(Nc2ccccc2C(=O)O)c2ccccc2C1=O	44	-3	33	86*	86*	-8	93*	82*	46	37
O=C(Cc1ccc(Cl)cc1Cl)NCc1cccnc1	-12	-2	-1	-19	-5	.	.	.	.	.
Cc1ccccc1NC(=O)COC(=O)c1c[nH]c(=O)[nH]c1=O	-1	2	12	-4	-1	.	.	.	.	.
CCCc1[nH]n(-c2nc3ccccc3s2)c(=O)c1C=NCCN1CCOCC1	36	-1	23	51*	34	56*	40	52*	60*	55*
CS/C(Nc1cc(Cl)ccc1Cl)=C(/C#N)C(=O)c1ccco1	89*	-7	11	97*	94*	92*	94*	98*	91*	97*
O=Nc1c(-c2c(O)[nH]c3cc(Br)ccc23)[nH]c2ccccc12	53*	2	20	54*	8	17	36	79*	22	4
O=C(Oc1ccc(-c2cnc3ccccc3n2)cc1)c1ccc(Br)o1	75*	2	-47	51*	42	13	22	24	64*	20
CCc1sc(C(=O)Nc2cccnc2)cc1Br	79*	3	14	84*	60*	0	67*	91*	64*	72*
C(=C\c1ccccc1)/C=N/Nc1nc2ccccc2s1	32	-14	-166	51*	44	32	43	42	11	41
Cc1ccc(C(NC(N)=O)c2ccccc2)cc1 (stereo not drawn)	54*	0	12	3	9	4	1	-2	-2	-2
NC(COCc1ccccc1)c1csc(Nc2ccc(C(=O)c3ccccc3)cc2)n1 (stereo not drawn)	.	-5	-421	.	.	.	.	.	.	.
